Measured values: ChEMBL document CHEMBL2434951, “Synthesis and antimicrobial activity of polyhalobenzonitrile quinazolin-4(3H)-one derivatives” (2013)
In brackets after ≈: the same amount, converted by molar mass. Activity calls are given as the source filed them. No cut-off for these calls is given here.

What was measured:
Format in all cases: functional
Escherichia coli [1] = experiment: Antibacterial activity against Escherichia coli ATCC 8099 assessed as growth inhibition at 1000 ug/mL after 24 hrs by disk diffusion assay; conditions: for zone of inhibition at 1000 µg/mL: ATCC 8099, 24 h, read-out: DIZ
How it was run: (§1)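 Disk diffusion on nutrient agar, inoculum spread evenly. Disks of 6 mm Whatman No. 1 paper, dry-heat sterilized at 121 °C for 1 h, soaked in test compound at 1000 (micro)g/mL. Norfloxacin and chlorothalonil disks as positive controls, DMSO disks as negative control. Plates incubated 24 h at 37 °C. Inhibition zone diameter measured in mm.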

Pseudomonas aeruginosa [2] = experiment: Antibacterial activity against Pseudomonas aeruginosa ATCC 15442 assessed as growth inhibition at 1000 ug/mL after 24 hrs by disk diffusion assay; conditions: for zone of inhibition at 1000 µg/mL: ATCC 15442, 24 h, read-out: DIZ; how it was run: as §1
Candida albicans = experiment: Antifungal activity against Candida albicans ATCC 10231 assessed as growth inhibition at 1000 ug/mL after 24 hrs by disk diffusion assay; conditions: for zone of inhibition at 1000 µg/mL: ATCC 10231, 24 h, read-out: DIZ; how it was run: as §1
Bacillus cereus [3] = experiment: Antibacterial activity against Bacillus cereus ATCC 14579 assessed as growth inhibition at 1000 ug/mL after 24 hrs by disk diffusion assay; conditions: for zone of inhibition at 1000 µg/mL: ATCC 14579, 24 h, read-out: DIZ; how it was run: as §1
Staphylococcus aureus [4] = experiment: Antibacterial activity against Staphylococcus aureus ATCC 6538 assessed as growth inhibition at 1000 ug/mL after 24 hrs by disk diffusion assay; conditions: for zone of inhibition at 1000 µg/mL: ATCC 6538, 24 h, read-out: DIZ; how it was run: as §1
Escherichia coli [5] = experiment: Antibacterial activity against Escherichia coli ATCC 8099 assessed as growth inhibition after 24 hrs by liquid dilution method
How it was run: (§2)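 Liquid (tube) dilution. Compounds and positive controls in DMSO at 11 concentrations from 0.98 upward. Each tube held 1 mL compound solution plus bacterial or fungal inoculum and sterile water. Incubated 24 h, then checked for turbidity; MIC is the lowest concentration without growth. Chlorothalonil, norfloxacin and fluconazole as standards.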

Staphylococcus aureus [6] = experiment: Antibacterial activity against Staphylococcus aureus ATCC 6538 assessed as growth inhibition after 24 hrs by liquid dilution method; how it was run: as §2
Pseudomonas aeruginosa [7] = experiment: Antibacterial activity against Pseudomonas aeruginosa ATCC 15442 assessed as growth inhibition after 24 hrs by liquid dilution method; how it was run: as §2
Bacillus cereus [8] = experiment: Antibacterial activity against Bacillus cereus ATCC 14579 assessed as growth inhibition after 24 hrs by liquid dilution method; how it was run: as §2

| Structure (SMILES) | zone of inhibition at 1000 µg/mL (Escherichia coli [1]) [mm] | diameter of the inhibition zone (DIZ) (Pseudomonas aeruginosa [2]) | diameter of the inhibition zone (DIZ) (Candida albicans) | diameter of the inhibition zone (DIZ) (Bacillus cereus [3]) | diameter of the inhibition zone (DIZ) (Staphylococcus aureus [4]) | zone of inhibition at 1000 µg/mL (Pseudomonas aeruginosa [2]) [mm] | zone of inhibition at 1000 µg/mL (Bacillus cereus [3]) [mm] | zone of inhibition at 1000 µg/mL (Staphylococcus aureus [4]) [mm] | diameter of the inhibition zone (DIZ) (Escherichia coli [1]) | MIC (Escherichia coli [5]) | zone of inhibition at 1000 µg/mL (Candida albicans) [mm] | MIC (Staphylococcus aureus [6]) | MIC (Pseudomonas aeruginosa [7]; ATCC 15442, 24 h) [µg/mL] | MIC (Bacillus cereus [8]; ATCC 14579, 24 h) [µg/mL] | MIC (Escherichia coli [5]; ATCC 8099, 24 h) [µg/mL] | MIC (Staphylococcus aureus [6]; ATCC 6538, 24 h) [µg/mL] | MIC (Pseudomonas aeruginosa [7]) | MIC (Bacillus cereus [8]) |
| --- | --- | --- | --- | --- | --- | --- | --- | --- | --- | --- | --- | --- | --- | --- | --- | --- | --- | --- |
| Cc1cccc(Nc2ccc(N)c3nc[nH]c(=O)c23)c1 | 6.5 | inactive | inactive | inactive | inactive | – | – | – | – | – | – | – | – | – | – | – | – | – |
| Nc1ccc(N2CCCCC2)c2c(=O)[nH]cnc12 | 7.8 | inactive | inactive | inactive | inactive | – | – | – | – | – | – | – | – | – | – | – | – | – |
| CCN(CC)c1ccc(N)c2nc[nH]c(=O)c12 | 6 | – | inactive | – | – | 7.5 | 6 | 7.3 | – | – | – | – | – | – | – | – | – | – |
| N#Cc1c(F)c(Cl)c(Nc2ccc(Nc3ccccc3)c3c(=O)[nH]cnc23)c(C#N)c1F | – | – | – | – | – | 9.5 | 6 | 8.9 | inactive | inactive | 6 | inactive | 500 (≈ 1110 µM) | 500 (≈ 1110 µM) | – | – | – | – |
| N#Cc1c(Cl)c(Cl)c(Nc2ccc(Nc3ccc(Cl)cc3)c3c(=O)[nH]cnc23)c(C#N)c1Cl | 9 | – | – | – | – | 9.5 | 9 | 8.8 | – | – | 9.5 | – | 417 (≈ 807 µM) | 83.3 (≈ 161 µM) | 333 (≈ 646 µM) | 4.7 (≈ 9.11 µM) | – | – |
| Cc1ccc(Nc2ccc(N)c3nc[nH]c(=O)c23)cc1C | – | inactive | inactive | inactive | – | – | – | 6.5 | inactive | – | – | – | – | – | – | – | – | – |
| CCN(CC)c1ccc(Nc2c(Cl)c(Cl)c(C#N)c(Cl)c2C#N)c2nc[nH]c(=O)c12 | 6 | – | inactive | – | – | 7.5 | 6 | 7.7 | – | – | – | – | – | – | – | – | – | – |
| Cc1ccc(Nc2ccc(N)c3nc[nH]c(=O)c23)cc1 | – | inactive | inactive | inactive | inactive | – | – | – | inactive | – | – | – | – | – | – | – | – | – |
| Nc1ccc(Nc2cccc(Cl)c2)c2c(=O)[nH]cnc12 | 6 | – | inactive | – | – | 6.5 | 6 | 6.5 | – | inactive | – | inactive | – | – | – | – | inactive | inactive |
| Cc1ccc(Nc2c(Cl)c(Cl)c(C#N)c(Cl)c2C#N)c(Nc2ccc([N+](=O)[O-])c3nc[nH]c(=O)c23)c1 | 9 | – | – | – | – | 9.5 | 10.7 | 9.3 | – | – | 7.5 | – | 417 (≈ 771 µM) | 52.1 (≈ 96.3 µM) | 417 (≈ 771 µM) | 500 (≈ 925 µM) | – | – |
| Nc1ccc(Nc2ccc(F)cc2)c2c(=O)[nH]cnc12 | – | – | inactive | – | inactive | 6 | 6 | – | inactive | – | – | – | – | – | – | – | – | – |
| Cc1cccc(Nc2ccc(Nc3c(Cl)c(Cl)c(C#N)c(Cl)c3C#N)c3nc[nH]c(=O)c23)c1 | 10.3 | – | – | – | – | 10 | 11 | 9.7 | – | – | 10 | – | – | 1 (≈ 2.02 µM) | 104 (≈ 210 µM) | 5.2 (≈ 10.5 µM) | inactive | – |
| Nc1ccc(Nc2ccccc2)c2c(=O)[nH]cnc12 | – | – | inactive | – | inactive | 7 | 9.5 | – | inactive | – | – | – | 250 (≈ 991 µM) | 125 (≈ 495 µM) | 208 (≈ 826 µM) | 208 (≈ 824 µM) | – | – |
| N#Cc1c(F)c(Cl)c(Nc2ccc(Nc3ccc(Cl)cc3)c3c(=O)[nH]cnc23)c(C#N)c1F | 9 | – | – | – | – | 12 | 10.4 | 9.7 | – | – | 8.5 | – | 500 (≈ 1030 µM) | 41.7 (≈ 86.3 µM) | 208 (≈ 431 µM) | 20.8 (≈ 43 µM) | – | – |
| Cc1ccccc1Nc1ccc(Nc2c(Cl)c(F)c(C#N)c(F)c2C#N)c2nc[nH]c(=O)c12 | 9.7 | – | – | – | – | 9.5 | 10.8 | 10.3 | – | – | 7.5 | – | 208 (≈ 450 µM) | 52.1 (≈ 113 µM) | 208 (≈ 450 µM) | 208 (≈ 450 µM) | – | – |
| N#Cc1c(Cl)c(Cl)c(Nc2ccc(Nc3ccccc3)c3c(=O)[nH]cnc23)c(C#N)c1Cl | 11 | – | – | – | – | 11.3 | 11.7 | 10 | – | – | 10.3 | – | 83.4 (≈ 173 µM) | 0.5 (≈ 1.04 µM) | 250 (≈ 519 µM) | 125 (≈ 259 µM) | – | – |
| N#Cc1c(Cl)c(Cl)c(Nc2ccccc2Nc2ccc([N+](=O)[O-])c3nc[nH]c(=O)c23)c(C#N)c1Cl | 7 | – | inactive | – | – | 6.7 | 11.2 | 7.3 | – | – | – | – | 125 (≈ 237 µM) | 41.7 (≈ 79.2 µM) | 167 (≈ 316 µM) | 250 (≈ 475 µM) | – | – |
| CN(C)c1ccc(N)c2nc[nH]c(=O)c12 | 8.5 | inactive | inactive | inactive | inactive | – | – | – | – | – | – | – | – | – | – | – | – | – |
| Nc1ccccc1Nc1ccc([N+](=O)[O-])c2nc[nH]c(=O)c12 | 7.8 | inactive | inactive | inactive | inactive | – | – | – | – | – | – | – | – | – | – | – | – | – |
| Nc1ccc(Nc2ccc(Cl)cc2)c2c(=O)[nH]cnc12 | – | inactive | inactive | inactive | inactive | – | – | – | inactive | – | – | – | – | – | – | – | – | – |
| Cc1cccc(Nc2ccc(Nc3c(Cl)c(F)c(C#N)c(F)c3C#N)c3nc[nH]c(=O)c23)c1 | 9.3 | – | – | – | – | 10 | 10 | 9.8 | – | – | 9.5 | – | 417 (≈ 900 µM) | 292 (≈ 630 µM) | 500 (≈ 1080 µM) | 500 (≈ 1080 µM) | – | – |
| Cc1ccccc1Nc1ccc(Nc2c(Cl)c(Cl)c(C#N)c(Cl)c2C#N)c2nc[nH]c(=O)c12 | 12.5 | – | inactive | – | – | 9 | 10.5 | 10 | – | – | – | – | 83.4 (≈ 168 µM) | 0.5 (≈ 1.01 µM) | 125 (≈ 252 µM) | 52.1 (≈ 105 µM) | – | – |
| Cc1ccc(Nc2ccc(Nc3c(Cl)c(Cl)c(C#N)c(Cl)c3C#N)c3nc[nH]c(=O)c23)cc1C | 10.8 | – | – | – | – | 9.4 | 11 | 8.5 | – | – | 10 | – | – | 0.8 (≈ 1.57 µM) | 83.3 (≈ 163 µM) | 15.6 (≈ 30.6 µM) | inactive | – |
| Cc1ccccc1Nc1ccc(N)c2nc[nH]c(=O)c12 | 9 | – | – | – | – | 8.5 | 6 | 8 | – | – | 10 | – | 417 (≈ 1560 µM) | 167 (≈ 626 µM) | 250 (≈ 939 µM) | 250 (≈ 939 µM) | – | – |
| Cc1ccc(N)c(Nc2ccc([N+](=O)[O-])c3nc[nH]c(=O)c23)c1 | 14.7 | – | – | – | – | 16.8 | 15 | 5.3 | – | – | 13.5 | – | 20.8 (≈ 66.8 µM) | 20.8 (≈ 66.8 µM) | 20.8 (≈ 66.8 µM) | 10.4 (≈ 33.4 µM) | – | – |
| Cc1cc(C)cc(Nc2ccc(N)c3nc[nH]c(=O)c23)c1 | – | – | inactive | – | inactive | 6.3 | 6 | – | inactive | – | – | – | – | – | – | – | – | – |
